The test system of assay [1] is purified bovine brain tubulin. Nature of the assay: Tubulin polymerization assay. It counts as biochemical.
The test system of assay [2] is tubulin (colchicine site). Description: Inhibition of [3H]colchicine binding to tubulin. Details: species or system bovine. The note with it: for Inhibition of colchicine binding % Inhibition ± SD: tubulin 1 µM, colchicine 5 µM. The procedure, abridged: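 Purified bovine brain tubulin at 0.1 mg/mL (1.0 µM) was incubated 10 min at 37 °C with 5.0 µM [3H]colchicine, test compound, 5% (v/v) DMSO and 1.0 M glutamate. Reactions were stopped with 0 °C water, filtered through two stacked DEAE-cellulose filters and washed three times with ice-cold water. Filter-bound radiolabel was counted by liquid scintillation; % inhibition ± SD.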

The test system of another assay is Raji. Nature of the assay: MTT cytotoxicity assay, Raji. The class given is cell-based, human. The note with it: 48 h. A digest of the protocol: (§1)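 Cells grew in RPMI-1640 with 10% FBS, L-glutamine, penicillin and streptomycin at 37 °C, 5% CO2. They were seeded at 10,000/well overnight in 1% FBS medium, then treated 48 h with test compound at 0.1–125 µM; the solvent control was 0.1% DMSO. MTT (0.5 mg/mL final) was added for 4 h, formazan dissolved in DMSO, and absorbance read at 570 nm. Quadruplicates were taken as % of solvent control, IC50 from concentration–response curves.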

Assay [3] concerns caspase-3 and PARP in HL-60 cells. Description: Western blot analysis of caspase-3 and PARP. The note with it: HL-60, 24 h and 48 h. The class given is cell-based, human. A digest of the protocol:
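HL-60 cells were treated with test compound at various concentrations and times, washed in ice-cold PBS and lysed on ice 30 min. Lysates were cleared at 15000 × g, 4 °C, 10 min. Per lane, 20 µg protein (BCA) was separated by SDS-PAGE (7.5–15%) and blotted to PVDF. Membranes were blocked with 5% BSA, probed overnight at 4 °C for caspase-3 and PARP, then with peroxidase secondaries and ECL. Reprobing for β-actin checked loading.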

The subject of assay [4] is HeLa cells. Description: Flow cytometric cell cycle distribution, HeLa. It counts as cell-based, human. As to conditions: 24 h. A digest of the protocol: (§2)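 Per assay, 5×10^5 cells were exposed to test compound at several concentrations for 24 h. Cells were then collected, fixed in ice-cold 70% ethanol, lysed in buffer with RNase A and 0.1% Triton X-100, PI-stained and run on a flow cytometer. Phase distribution came from DNA histograms; means ± SEM of three independent experiments.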

In assay [5] the test system is HL-60 cells. Description: Flow cytometric cell cycle distribution, HL-60. It counts as cell-based, human. The note with it: HL-60, 24 h. A digest of the protocol: as §2
For orientation: Flow cytometry measures light scatter and fluorescence of single cells or particles in a stream.

Assay [6] has as its system HL-60 cells. Nature of the assay: Annexin-V/PI apoptosis assay, HL-60. As to conditions: HL-60, 24 or 48 h. The class given is cell-based, human.
The subject of assay [7] is HeLa cells. Nature of the assay: Annexin-V/PI apoptosis assay, HeLa. The class given is cell-based, human. As to conditions: 24 or 48 h.
A further assay concerns HeLa. Description: MTT cytotoxicity assay, HeLa. It counts as cell-based, human. As to conditions: 48 h. A digest of the protocol:
as §1

As to `COc1ccc(NC(=O)/C=C/c2c[nH]c3ccccc23)cc1OC` [Compound 3c, (E)-N-(3,4-Dimethoxyphenyl)-3-(1H-indol-3-yl)acrylamide], in assay [1], the “antitubulin activity (in words)” value is “inactive”.

Turning to `COc1ccc(OC)c(NC(=O)/C=C/c2c[nH]c3ccccc23)c1` [Compound 3b, (E)-N-(2,5-Dimethoxyphenyl)-3-(1H-indol-3-yl)acrylamide], the “antitubulin activity (in words)” value in [1] was “inactive”.

Turning to `COc1ccc(/C=C\c2cc(OC)c(OC)c(OC)c2)cc1O` [CA-4, combretastatin A-4], the “Inhibition of colchicine binding % Inhibition ± SD” value was 88 ± 0.3% in assay [2] (compound 1 µM) and 98 ± 0.8% in assay [2] (compound 5 µM).

For `COc1ccc(CNC(=O)/C=C/c2c[nH]c3ccccc23)c(OC)c1` [Compound 3i, (E)-N-(2,4-Dimethoxybenzyl)-3-(1H-indol-3-yl)acrylamide], the “activity against Raji cells (in words)” value with Raji was “weak activity”.

Take `COc1cc(NC(=O)/C=C/c2c[nH]c3ccccc23)cc(OC)c1OC` [Compound 3e, (E)-3-(1H-Indol-3-yl)-N-(3,4,5-trimethoxyphenyl)acrylamide]: the PARP cleavage result in assay [3] is listed as “cleavage of its substrate PARP”. Besides, the “caspase-3 activation (cleaved fragments)” value in assay [3] is recorded as “induced the activation of caspase-3”. For the same compound, the “lowest concentration giving increase in G2/M phase cells” value in the assay with HeLa cells [4] and in the assay on HL-60 cells [5] was 10 µM each time. The “cells blocked in G2/M” value is “more than 80%” with HeLa cells [4] (15–30 µM) and greater than 60% with HL-60 cells [5] (15–30 µM). Moreover, the “inhibition of [3H]colchicine binding (in words)” value in [2] (compound 50 µM) is listed as “Significant inhibition”. Besides, the “annexin-V+/PI− and annexin-V+/PI+ fractions (apoptosis)” value in the assay with HL-60 cells [6] is “concentration- and time-dependent increase”; in the assay on HeLa cells [7], “concentration- and time-dependent increase”.

As for `COc1cc(CNC(=O)/C=C/c2c[nH]c3ccccc23)ccc1O` [Compound 3g, (E)-N-(4-Hydroxy-3-methoxybenzyl)-3-(1H-indol-3-yl)acrylamide], the “activity against Raji cells (in words)” value in the assay with Raji is “weak activity”.

On to `COc1cc(NC(=O)/C=C/c2c[nH]c3ccccc23)cc(OC)c1` [Compound 3d, (E)-N-(3,5-Dimethoxyphenyl)-3-(1H-indol-3-yl)acrylamide], for which, in assay [1], the “antitubulin activity (in words)” value is “inactive”.

In the case of `COc1cccc(CNC(=O)/C=C/c2c[nH]c3ccccc23)c1OC` [Compound 3h, (E)-N-(2,3-Dimethoxybenzyl)-3-(1H-indol-3-yl)acrylamide], the “activity against HeLa cells (in words)” value with HeLa is on record as “weak activity”.

(Values after article PMC4091680 (Bioorganic & medicinal chemistry, 2014).)
